Results as given in ChEMBL document CHEMBL5058577, “EUbOPEN Chemogenomics Library 2 (Multiplex)” (2022).

System: HEK-293T
Assay: Multiplex assay against HEK293T
Format: toxicity, cell-based
Details: human
How it was run: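 Live cells were stained at seeding with Hoechst33342, BioTracker Green Microtubule Cytoskeleton Dye, MitoTracker Red and Annexin V Alexa Fluor 680. Following compound addition, they were imaged on a CQ1 microscope at 37°C and 5% CO2 and gated by CellPathfinder machine learning into Hoechst high-intensity objects or normal cells, with normal cells split into healthy, pyknosed or fragmented nuclei and pyknosed cells into mitotic or apoptotic. Tubulin, mitochondrial-mass and membrane-permeability phenotypes are per cents of healthy-nucleus cells.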

[1] = 12 h, 1 µM, compound concentration 1 uM, replicate 1
[2] = 12 h, 1 µM, compound concentration 1 uM, replicate 2
[3] = 12 h, 10 µM, compound concentration 10 uM, replicate 1
[4] = 12 h, 10 µM, compound concentration 10 uM, replicate 2
[5] = 24 h, 1 µM, compound concentration 1 uM, replicate 1
[6] = 24 h, 1 µM, compound concentration 1 uM, replicate 2
[7] = 24 h, 10 µM, compound concentration 10 uM, replicate 1
[8] = 24 h, 10 µM, compound concentration 10 uM, replicate 2
[9] = 48 h, 1 µM, compound concentration 1 uM, replicate 1
[10] = 48 h, 1 µM, compound concentration 1 uM, replicate 2
[11] = 48 h, 10 µM, compound concentration 10 uM, replicate 1
[12] = 48 h, 10 µM, compound concentration 10 uM, replicate 2

For `CC(C)(C)c1cc(NC(=O)Nc2ccc(-c3cn4c(n3)sc3cc(OCCN5CCOCC5)ccc34)cc2)no1` [QUIZARTINIB], the “Population Apoptotic (%)” value [1] was 27%, the “Population Fragmented Nuclei (%)” value [1] was 5% and the “Population Healthy Nuclei (%)” value [1] was 83%. For the same compound, the “Population Hoechst High Intensity Objects (%)” value [1] was 10%, the “Population Membrane Permeable-Phenotype (%)” value [1] was 0% and the “Population Mitochondria Different-Phenotype (%)” value [1] was 40%. The “Population Mitotic Cells (%)” value [1] was 72%, the “Population Normal (%)” value [1] was 89% and the “Population Pyknosed Nuclei (%)” value [1] was 11%. The “Population Tubulin-Different-Phenotype (%)” value [1] was 35%, the “Total Cell Count” value [1] was 377 and the “Population Apoptotic (%)” value [2] was 34%. The “Population Healthy Nuclei (%)” value [2] was 80%, the “Population Hoechst High Intensity Objects (%)” value [2] was 6% and the “Population Mitochondria Different-Phenotype (%)” value [2] was 58%. The “Population Mitotic Cells (%)” value [2] was 65%, the “Population Normal (%)” value [2] was 93% and the “Population Pyknosed Nuclei (%)” value [2] was 14%. The “Population Tubulin-Different-Phenotype (%)” value [2] was 26%, the “Total Cell Count” value [2] was 345 and the “Population Apoptotic (%)” value [3] was 53%. For the same compound, the “Population Fragmented Nuclei (%)” value [3] was 7%, the “Population Healthy Nuclei (%)” value [3] was 71% and the “Population Hoechst High Intensity Objects (%)” value [3] was 23%. For the same compound, the “Population Membrane Permeable-Phenotype (%)” value [3] was 0%, the “Population Mitochondria Different-Phenotype (%)” value [3] was 78% and the “Population Mitotic Cells (%)” value [3] was 46%. The “Population Normal (%)” value [3] was 76%, the “Population Pyknosed Nuclei (%)” value [3] was 21% and the “Population Tubulin-Different-Phenotype (%)” value [3] was 68%. The “Total Cell Count” value [3] was 324, the “Population Apoptotic (%)” value [4] was 73% and the “Population Hoechst High Intensity Objects (%)” value [4] was 12%. The “Population Mitochondria Different-Phenotype (%)” value [4] was 81%, the “Population Mitotic Cells (%)” value [4] was 26% and the “Population Normal (%)” value [4] was 87%. The “Population Tubulin-Different-Phenotype (%)” value [4] was 63%, the “Total Cell Count” value [4] was 293 and the “Population Apoptotic (%)” value [5] was 41%. For the same compound, the “Population Fragmented Nuclei (%)” value [5] was 7%, the “Population Healthy Nuclei (%)” value [5] was 84% and the “Population Hoechst High Intensity Objects (%)” value [5] was 6%. The “Population Membrane Permeable-Phenotype (%)” value [5] was 0%, the “Population Mitochondria Different-Phenotype (%)” value [5] was 26% and the “Population Mitotic Cells (%)” value [5] was 58%. For the same compound, the “Population Normal (%)” value [5] was 93%, the “Population Pyknosed Nuclei (%)” value [5] was 7% and the “Population Tubulin-Different-Phenotype (%)” value [5] was 21%. The “Total Cell Count” value [5] was 491, the “Population Apoptotic (%)” value [6] was 38% and the “Population Fragmented Nuclei (%)” value [6] was 5%. The “Population Hoechst High Intensity Objects (%)” value [6] was 4%, the “Population Mitochondria Different-Phenotype (%)” value [6] was 40% and the “Population Mitotic Cells (%)” value [6] was 61%. The “Population Normal (%)” value [6] was 95%, the “Population Pyknosed Nuclei (%)” value [6] was 10% and the “Population Tubulin-Different-Phenotype (%)” value [6] was 17%. The “Total Cell Count” value [6] was 440, the “Population Apoptotic (%)” value [7] was 62% and the “Population Fragmented Nuclei (%)” value [7] was 8%. The “Population Healthy Nuclei (%)” value [7] was 79%, the “Population Hoechst High Intensity Objects (%)” value [7] was 16% and the “Population Membrane Permeable-Phenotype (%)” value [7] was 0%. For the same compound, the “Population Mitochondria Different-Phenotype (%)” value [7] was 63%, the “Population Mitotic Cells (%)” value [7] was 37% and the “Population Normal (%)” value [7] was 83%. The “Population Pyknosed Nuclei (%)” value [7] was 12%, the “Population Tubulin-Different-Phenotype (%)” value [7] was 57% and the “Total Cell Count” value [7] was 413. For the same compound, the “Population Apoptotic (%)” value [8] was 69%, the “Population Fragmented Nuclei (%)” value [8] was 9% and the “Population Healthy Nuclei (%)” value [8] was 78%. The “Population Hoechst High Intensity Objects (%)” value [8] was 9%, the “Population Mitochondria Different-Phenotype (%)” value [8] was 75% and the “Population Mitotic Cells (%)” value [8] was 30%. The “Population Normal (%)” value [8] was 90%, the “Population Pyknosed Nuclei (%)” value [8] was 11% and the “Population Tubulin-Different-Phenotype (%)” value [8] was 50%. For the same compound, the “Total Cell Count” value [8] was 321, the “Population Apoptotic (%)” value [9] was 21% and the “Population Fragmented Nuclei (%)” value [9] was 12%. For the same compound, the “Population Healthy Nuclei (%)” value [9] was 80%, the “Population Hoechst High Intensity Objects (%)” value [9] was 3% and the “Population Membrane Permeable-Phenotype (%)” value [9] was 2%. The “Population Mitochondria Different-Phenotype (%)” value [9] was 11%, the “Population Mitotic Cells (%)” value [9] was 78% and the “Population Normal (%)” value [9] was 96%. For the same compound, the “Population Pyknosed Nuclei (%)” value [9] was 6%, the “Population Tubulin-Different-Phenotype (%)” value [9] was 15% and the “Total Cell Count” value [9] was 851. The “Population Fragmented Nuclei (%)” value [10] was 10%, the “Population Healthy Nuclei (%)” value [10] was 82% and the “Population Hoechst High Intensity Objects (%)” value [10] was 2%. The “Population Membrane Permeable-Phenotype (%)” value [10] was 0%, the “Population Mitochondria Different-Phenotype (%)” value [10] was 24% and the “Population Normal (%)” value [10] was 97%. The “Population Tubulin-Different-Phenotype (%)” value [10] was 18%, the “Total Cell Count” value [10] was 566 and the “Population Apoptotic (%)” value [11] was 57%. For the same compound, the “Population Fragmented Nuclei (%)” value [11] was 9%, the “Population Healthy Nuclei (%)” value [11] was 77% and the “Population Hoechst High Intensity Objects (%)” value [11] was 9%. For the same compound, the “Population Membrane Permeable-Phenotype (%)” value [11] was 1%, the “Population Mitochondria Different-Phenotype (%)” value [11] was 40% and the “Population Mitotic Cells (%)” value [11] was 42%. For the same compound, the “Population Normal (%)” value [11] was 90%, the “Population Pyknosed Nuclei (%)” value [11] was 12% and the “Population Tubulin-Different-Phenotype (%)” value [11] was 35%. For the same compound, the “Total Cell Count” value [11] was 583, the “Population Apoptotic (%)” value [12] was 58% and the “Population Fragmented Nuclei (%)” value [12] was 11%. For the same compound, the “Population Healthy Nuclei (%)” value [12] was 73%, the “Population Hoechst High Intensity Objects (%)” value [12] was 12% and the “Population Membrane Permeable-Phenotype (%)” value [12] was 0%. The “Population Mitochondria Different-Phenotype (%)” value [12] was 59%, the “Population Mitotic Cells (%)” value [12] was 41% and the “Population Normal (%)” value [12] was 87%. For the same compound, the “Population Pyknosed Nuclei (%)” value [12] was 14%, the “Population Tubulin-Different-Phenotype (%)” value [12] was 37% and the “Total Cell Count” value [12] was 392.
